Values belong to the compound of their own block, whether it stands above or below them.
Legend:
[1] = serum peptide content by GLP-1R and GcgR cAMP bioassay; type: in vivo, mouse; details: 10 nmol/kg SC QD 7 d
Summary of the method: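 On day 7 they got a final dose and serum was taken at 0, 2, 6 or 16 h (n=4/timepoint). Apparent serum peptide concentration was estimated from cAMP accumulation in CHO K1 cells stably expressing human GLP1R or GcgR, by potency comparison.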

[2] = test system: non-cirrhotic, non-alcoholic steatohepatitis patients; details: cited from earlier work
[3] = test system: C57BL/6J mice fed AMLN diet; assay: sub-chronic dosing in C57Bl/6J AMLN NASH model; type: in vivo, mouse; details: for weight loss from baseline: Cotadutide 10, Liraglutide 40 nmol/kg SC, OCA 70 μmol/kg PO, QD 6 weeks; for food intake within the first 4 days: same doses; for animals with reduced fibrosis / animals with reduced fibrosis (number of group): n=12; for mice in which NAS was reduced: vehicle controls 8%
Summary of the method: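 Male C57BL/6J mice, about 6 weeks old, were fed AMLN diet for 29 weeks (chow controls) before dosing for 6 weeks, n=12/group. Dosing: peptides SC once daily just before lights off; OCA oral. Every mouse got both an SC vehicle (phosphate/propylene glycol/PS-80, pH 7.5) and an oral vehicle (0.5% CMC). Body weight was recorded daily. ipGTT on day 28 after 4 h fast (1.5 g/kg glucose). Terminal blood and liver collected on day 42.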

[4] = test system: primary human hepatocytes from normal or NASH donors; assay: PPARGC1A mRNA in primary human hepatocytes; type: cell-based; details: 100 nM, 4 h; healthy and NASH donors
Summary of the method: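 Primary hepatocytes from normal or NASH human donors, exposed to test compound at 100 nM for 4 h; PPARGC1A transcript measured. n=3 biologically independent samples per group.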

ob/ob AMLN NASH mice = assay: sub-chronic dosing in ob/ob AMLN NASH model; type: in vivo, mouse
[5] = test system: C57Bl/6J diet induced obese (DIO) male mice; assay: time course study in DIO C57Bl/6J mice, 7 days dosing; type: in vivo, mouse
Summary of the method: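 On day 7 they were euthanized at time 0, or at 2, 6 or 16 h after a final dose (n=4/group/timepoint). Body weight was tracked as % change from baseline; blood glucose was measured.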

[6] = test system: C57BL6J diet-induced NASH model; assay: six-week treatment of NASH C57Bl6/J mice; type: in vivo, mouse
[7] = test system: primary mouse hepatocytes; assay: mitochondrial oxygen consumption; type: cell-based
Summary of the method: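 Seahorse XFe96 run on primary mouse hepatocytes at 7500 cells/well, recovered overnight, then treated 4 h with 100 nM test compound. Assay medium: DMEM with 5 mM glucose, 4 mM L-glutamine, 2 mM pyruvate, pH 7.4; 30 min CO₂-free preincubation. Stress test used 1 μM oligomycin, 0.5 μM FCCP and 5 μM antimycin A. Basal and maximal OCR normalized to citrate synthase activity. n=3; substrate oxidation n=2.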

[8] = test system: mouse primary hepatocytes; assay: mitophagosomes by live cell confocal microscopy; type: cell-based; details: 100 nM, 2h
Summary of the method: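 Primary mouse hepatocytes were kept 1 h at 37°C/5% CO2, then 4 h in fresh isolation medium, then moved to serum-free low-glucose DMEM (10 mM lactate, 2 mM glutamine, 5 mM HEPES, 10 nM dexamethasone). Cells were used 18–24 h post-plating and given 100 nM test compound for 2 h. Live cells were stained with Mitotracker green plus Lysotracker deep red and imaged by confocal microscopy. Mitophagosomes were scored as Lysotracker puncta containing Mitotracker signal.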

C57Bl/6J DIO male mice = assay: hyperglycemic clamp and stable isotope infusions in DIO C57Bl6J; type: in vivo, mouse
Summary of the method: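 Twenty-week-old male C57Bl/6J DIO mice were kept on a shifted light cycle (lights on midnight to noon). Arterial and venous catheters were placed 5 days before a hyperglycemic clamp with […] glucose and water tracing.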

[9] = test system: DIO C57Bl/6J Wild-type (WT) mice; assay: two-week treatment of DIO GLP-1R WT mice; type: in vivo, mouse
Summary of the method: (§1)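 Mice were made obese on diet for 8 weeks, then moved to 45% high-fat diet for 2 weeks. Body weight was tracked as % change, with cumulative food intake over days 1–4. Blood and tissues were taken 20 h after the final dose.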

[10] = test system: primary murine hepatocytes; assay: de novo lipogenesis, 3H-acetate lipid incorporation; type: cell-based, mouse; details: 100 nM; vs vehicle-treated controls
Summary of the method: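 Primary murine hepatocytes treated ex vivo with test compound at 100 nM. De novo lipogenesis was measured as ³H-acetate incorporation into lipid: lipids were extracted, and ³H in the lower phase was counted by scintillation. Values are relative to vehicle-treated controls. n=3–6 per treatment, n=9 vehicle.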

[11] = test system: primary mouse hepatocytes; assay: mRNA levels in primary mouse hepatocytes; type: cell-based; details: 1, 10, 100 nM, 4h
Summary of the method: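 Primary mouse hepatocytes were exposed to test compound at 1, 10 or 100 nM for 4 h, and G6pc, Pck1 and Ppargc1a mRNA were measured. For Ppargc1a, the 100 nM condition was also combined with PKA inhibitor H89 at 10 μM. For G6pc and Pck1, it was combined with H89 at 2.5, 5 or 10 μM. n=3 biologically independent samples; one-way ANOVA with Dunnett post-hoc.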

[12] = test system: DIO GLP-1R knock-out (KO) mice; assay: two-week treatment of DIO GLP-1R KO mice; type: in vivo, mouse
Summary of the method: as §1

pharmacokinetics compared with Cotadutide, in words [1]: longer bioavailability
Compound: CCCCCCCCCCCCCCCC(=O)N[C@@H](CCC(=O)NCCCC[C@H](NC(=O)[C@H](C)NC(=O)[C@H](C)NC(=O)[C@H](CCC(N)=O)NC(=O)CNC(=O)[C@H](CCC(=O)O)NC(=O)[C@H](CC(C)C)NC(=O)[C@H](Cc1ccc(O)cc1)NC(=O)[C@H](CO)NC(=O)[C@H](CO)NC(=O)[C@@H](NC(=O)[C@H](CC(=O)O)NC(=O)[C@H](CO)NC(=O)[C@@H](NC(=O)[C@H](Cc1ccccc1)NC(=O)[C@@H](NC(=O)CNC(=O)[C@H](CCC(=O)O)NC(=O)[C@H](C)NC(=O)[C@@H](N)Cc1cnc[nH]1)[C@@H](C)O)[C@@H](C)O)C(C)C)C(=O)N[C@@H](CCC(=O)O)C(=O)N[C@@H](Cc1ccccc1)C(=O)N[C@H](C(=O)N[C@@H](C)C(=O)N[C@@H](Cc1c[nH]c2ccccc12)C(=O)N[C@@H](CC(C)C)C(=O)N[C@H](C(=O)N[C@@H](CCCNC(=N)N)C(=O)NCC(=O)N[C@@H](CCCNC(=N)N)C(=O)NCC(=O)O)C(C)C)[C@@H](C)CC)C(=O)O [Liraglutide, reference compound]

Compound: CC[C@H]1[C@@H](O)[C@@H]2[C@H](CC[C@]3(C)[C@@H]([C@H](C)CCC(=O)O)CC[C@@H]23)[C@@]2(C)CC[C@@H](O)C[C@@H]12 [OCA, Obeticholic acid, reference compound]
patients with a reduction in NAS ([2]; placebo 12%): 20%
patients with reduction in fibrosis stage ([2]; placebo 17%): 35%
weight loss from baseline [3]: ~ 3%
plasma insulin at 15 min during the GTT ([3]; after 4 weeks of dosing): no effect
food intake within the first 4 days [3]: no effect
animals with reduced fibrosis ([3]; terminal vs pre-study biopsy): 8.3%
animals with reduced fibrosis (number of group) ([3]; terminal vs pre-study biopsy): 1/12
liver mass ([3]; terminal, vs vehicle): only reducing liver mass
mice in which NAS was reduced [3]: 75%
steatosis and inflammation scores and overall NAS, responders ([3]; vs vehicle): significantly more animals with lower steatosis and inflammation scores and overall NAS

serum concentration at 16h [1]: undetectable
time of highest serum concentration ([1]; sampled 0, 2, 6, 16 h after final dose): highest at 2h and 6h
Compound: Cotadutide
PPARGC1A transcript levels [4]: significantly increased
weight loss from baseline (ob/ob AMLN NASH mice; Cotadutide 30 nmol/kg, Liraglutide 40 nmol/kg SC QD 6 weeks): 7-8%
plasma C3M and P4NP7S (ob/ob AMLN NASH mice; ELISA): only reduced in Cotadutide-treated mice
resolution of fibrosis, mice (ob/ob AMLN NASH mice; n=7): resolved in all but one
lowering of collagen staining (Col1a1) (ob/ob AMLN NASH mice; not statistically significant): ~ 17%
hepatic transcript levels of Col1a1, Col3a1, Timp1, Ccl2, and Cd68 (ob/ob AMLN NASH mice; relative to AMLN vehicle): significantly reduced
hepatic transcript levels of Mmp9, Il-1b and Tnf (ob/ob AMLN NASH mice; relative to AMLN vehicle): uniquely reducing
CD68 scoring (immune cell infiltration) (ob/ob AMLN NASH mice; terminal): only reduced by Cotadutide treatment
NAS (ob/ob AMLN NASH mice; terminal): reduced
fibrosis stage (ob/ob AMLN NASH mice; terminal): improved only by Cotadutide treatment
hepatic lipid content (ob/ob AMLN NASH mice; terminal): more significant reduction in hepatic lipid content compared to Liraglutide and diet-switch
liver mass (ob/ob AMLN NASH mice; terminal): similarly reduced
liver αSMA, PSR and hydroxyproline (ob/ob AMLN NASH mice; terminal): lowered
plasma ALT (ob/ob AMLN NASH mice; terminal): lowered
hepatic Ppargc1a mRNA (ob/ob AMLN NASH mice; terminal, about 16h post last dose): restored mRNA levels to those of LFD control
hepatic DAGs and ceramides (ob/ob AMLN NASH mice; vs vehicle): only Cotadutide additionally reduced DAGs and ceramides
liver glycogen ([5]; 0-16 h after final dose): rapidly depleted by 6h post Cotadutide but rebounded to normal at 16h
body weight ([5]; 10 nmol/kg SC QD 7 d, vs vehicle): significant weight loss
blood glucose ([5]; smaller study vehicle vs Cotadutide, 2h and 6h post dose): significantly lowered
body weight ([6]; 10 nmol/kg SC QD 42 d): reduced body weight similarly to Liraglutide+g1437, but more than either Liraglutide or g1437 alone
glucose excursion in pyruvate tolerance test ([6]; day 14, pyruvate 2g/kg): lower glucose excursion
plasma alanine aminotransferase (ALT) ([6]; end of study): significantly reduced
hepatic glycogen ([6]; terminal): elevated only with Cotadutide treatment
liver triglycerides ([6]; terminal): reduced
fasted insulin ([6]; vs vehicle, Liraglutide and Liraglutide+g1437): lower
fuel preference ([7]; ex vivo treatment): no effect
basal and maximal respiration rates ([7]; healthy mouse primary hepatocytes, 100 nM, 4h): increased basal and maximal respiration rates
basal and maximal respiratory rates (OCR) ([7]; hepatocytes from ob/ob NASH mice, 100 nM, 4h ex vivo): restored
mitochondrial number [8]: without altering mitochondrial number
mitophagosomes (mitochondria within lysosomes) ([8]; vs vehicle): Increased number
de novo lipogenesis during the clamp (palmitate and glyceride synthesis) (C57Bl/6J DIO male mice; 10 nmol/kg SC QD 7 d): reduced
glycogen synthesis stimulated by hyperglycemia (C57Bl/6J DIO male mice; 10 nmol/kg SC QD 7 d): intact
hepatic (endogenous) glucose production during hyperglycemia (C57Bl/6J DIO male mice; 10 nmol/kg SC QD 7 d): suppressed
core hepatic glycogen (C57Bl/6J DIO male mice; 10 nmol/kg SC QD 7 d, fasted): lower core glycogen levels
basal glucose production (C57Bl/6J DIO male mice; fasted, basal state): increased basal glucose production
weight loss from baseline [3]: ~ 8%
glucose tolerance (ipGTT) ([3]; after 4 weeks of dosing): significantly improved by Cotadutide more so than Liraglutide or OCA
plasma insulin at 15 min during the GTT ([3]; after 4 weeks of dosing): increased
food intake within the first 4 days [3]: reduced food intake
hepatic glycogen ([3]; terminal): increase in hepatic glycogen
animals with worsened fibrosis ([3]; terminal vs pre-study biopsy): no animals had worsened fibrosis
animals with reduced fibrosis ([3]; terminal vs pre-study biopsy): 25%
animals with reduced fibrosis (number of group) ([3]; terminal vs pre-study biopsy): 3/12
liver mass ([3]; terminal, vs vehicle): unchanged liver mass
plasma ALT ([3]; terminal, vs vehicle): reduced ALT levels
mice in which NAS was reduced [3]: 83%
steatosis and inflammation scores and overall NAS, responders ([3]; vs vehicle): significantly more animals with lower steatosis and inflammation scores and overall NAS
body weight ([9]; 10 nmol/kg SC QD 14 d (Liraglutide+g1437 5+5 nmol/kg), vs vehicle): significantly reduced
liver lipid content ([9]; 10 nmol/kg SC QD 14 d, terminal): to a greater degree than Liraglutide alone
food intake ([9]; 10 nmol/kg SC QD, first 4 days of dosing): significantly reduced
fasting glucose ([9]; 10 nmol/kg SC QD, vs vehicle): lowered
de novo lipid synthesis [10]: reduce de novo lipid synthesis
G6pc and Pck1 mRNA [11]: induced
Ppargc1a mRNA [11]: equally increased
body weight ([12]; 10 nmol/kg SC QD 14 d (Liraglutide+g1437 5+5 nmol/kg)): not observed
food intake ([12]; first 4 days of dosing): but not in KO mice

From publication PMC7258337 (Nature metabolism, 2020)
